# Screening data from PubChem.
# NF-kB neuron act: raises NF-kB expression in human neuronal cells; actives 1.6% (n = 190,000); NF-kB reporter expression; hits give high values; fold change at 12.5 µM; AID 1239; in the data active = fold change above about 3.3
# FLuc stim CS: firefly luciferase counter-screen for stimulation assays; ATPlite luciferase biochemical, luminescence, 10 min; 0 = ATP-free wells, 1 = DMSO control; activation factor at 10 µM; 200,000 tested, under 10 active; P08659;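 active = luciferase activation factor, scaled between plate controls, of at least 2 with compound at 10 µM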
# Target sequence (P08659 whole entry, looked up): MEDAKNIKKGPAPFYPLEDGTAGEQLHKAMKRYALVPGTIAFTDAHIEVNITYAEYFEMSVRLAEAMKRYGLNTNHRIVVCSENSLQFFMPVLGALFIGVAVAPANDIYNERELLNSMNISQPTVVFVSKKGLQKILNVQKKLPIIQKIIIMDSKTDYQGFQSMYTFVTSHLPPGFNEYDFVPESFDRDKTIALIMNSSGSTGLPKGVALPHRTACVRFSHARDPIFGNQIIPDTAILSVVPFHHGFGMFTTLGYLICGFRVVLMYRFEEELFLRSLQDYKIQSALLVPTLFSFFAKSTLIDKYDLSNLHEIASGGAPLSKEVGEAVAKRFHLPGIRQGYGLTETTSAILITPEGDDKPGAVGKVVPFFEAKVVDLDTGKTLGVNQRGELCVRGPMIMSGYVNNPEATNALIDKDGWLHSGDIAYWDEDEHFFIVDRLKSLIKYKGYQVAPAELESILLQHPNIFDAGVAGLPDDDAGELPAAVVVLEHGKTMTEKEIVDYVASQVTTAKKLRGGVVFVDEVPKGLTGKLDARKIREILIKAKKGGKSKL
#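 assay system = Luciferase/luciferin detection reagent, cell-free biochemical luciferase assay | also added = ATP substrate | times = 10 min post-reagent at room temperature | measured by = luminescence from luciferase reaction | measure = luciferase activation, seen as luminescence increase over controls | benchmarks = low control with PBS replacing ATP, high control enzyme plus ATP without compound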
# STAT1 act: STAT1 signaling activation | actives 2.6% (n = 200,000) | NIH 3T3 STAT1-luciferase reporter, IFN-gamma, luminescence; 100% = IFN-gamma alone, no compound | activation (% of control), % at 5.5 µM;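 active = activation above the screen-wide mean activation plus 3 SD, cut at about 130% in these data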;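 also: raw ratio to IFN-gamma control signal so 100% means no change and 0% no light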
# APP 5'UTR act: activates APP 5'UTR luciferase reporter | SH-SY5Y APP 5'UTR luciferase reporter, luminescence; zero percent = DMSO vehicle wells | activation, % at 2 µM | actives 1% (n = 190,000) | AID 1276;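 active = activation above a set limit, based on mean plus 3 SD of controls, cut at about 140% in these data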
# FLuc inh counter: counter-screen for luciferase assay inhibitors: firefly luciferase inhibition; P08659; ATPLite firefly luciferase biochemical luminescence, 10 min; inhibition, % at 10 µM; actives 1.5% (n = 200,000);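 active = inhibition above about 50% when tested at 10 µM, limit read from the data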
# Numbers without * were called inactive; . = no result shown. Shown are actives, neighbours in structure and some others; about 4.1% of the full set was active somewhere.
SMILES,NF-kB neuron act,FLuc stim CS,STAT1 act,APP 5'UTR act,FLuc inh counter
COc1ccc(-n2ncc(N(C)n3cccc3)c(Cl)c2=O)cc1,3.7*,0.5,134*,133,54*
Clc1ccc(Oc2cnns2)cc1Cl,1.7,1,100,-18,0
COc1ccc(C(=S)Nc2ccc(C)cc2)cc1,2.6,0.7,133*,106,27
Cc1cc(N2C(=O)C3C4CC(C(Br)C4Br)C3C2=O)no1 (stereo not drawn),1.2,1,106,-6,-1
O=C(Cc1cn2ccsc2n1)OCc1nc2ccccc2s1,1.2,1,99,-11,2
Cc1nn(-c2ccccc2)c(C)c1/C=N/NC(=O)c1cccs1,1.3,0.6,140*,50,44
Cc1ccc(OC(=O)c2cccc(S(=O)(=O)N(C)C)c2)c(-n2nc3ccccc3n2)c1,2.8,1,112,32,-2
FC(F)(F)Oc1ccc(Nc2nc3ccccc3o2)cc1,1.9,1,134*,77,5
Fc1ccc(-c2nnc(NC3=NCCCCC3)o2)cc1,0.65,0.1,38,45,87*
Cc1ccc(S(=O)(=O)NC2CCCC2)cc1C,0.96,1,99,6,1
Cc1ccc(/C(N)=N/OC(=O)c2ccc(Cl)cc2Cl)cc1,1.6,0.3,140*,154*,75*
CC(C)c1ccc(NC(=S)NC2CCCCCC2)cc1,1.1,1,140*,40,-1
Cc1ccc(OCc2nc(-c3ccccn3)no2)c(Br)c1,4.4*,0.2,56,150*,79*
COc1cccc(C(=O)Nc2ccccc2)c1,2,0.8,117,45,17
Cn1cccc1C(=O)OCc1cc(Cl)cc2c1OCOC2,2.2,1,145*,52,-5
Clc1ccccc1CSc1ncn(-c2ccccc2)n1,2.5,1,131*,83,0
CCCCc1nc2sc3c(=O)n(N)cnc3c2c2c1CCCC2,1.4,1.1,108,-3,-10
COc1cc(C=O)ccc1OCCCOc1ccccc1[N+](=O)[O-],2,1,130*,1,-2
CC(=O)Oc1ccc2c(c1)C(=O)c1ccccc1CO2,1.3,0.3,100,8,66*
c1nnc(-c2ccc3c(c2)OCO3)o1,1.2,1,104,16,-4
CC(NC(=O)c1ccc(Cl)cc1)C(=O)NC1=NCCS1 (stereo not drawn),1.1,1,97,-15,-4
CCOCCCn1c(SCC(=O)NCc2ccc3c(c2)OCO3)nc2ccccc2c1=O,0.98,1.1,95,10,-6
Cc1cnc(NC(=O)CSc2nnc(-c3ccccc3)o2)s1,2.5,1,129*,113,-2
Cc1ccc(NC(=O)c2ccc(F)cc2)nc1,3.1,0.7,132*,77,32
CC1CCN(C(=O)Cn2c(=O)n(-c3ccc(F)cc3)c(=O)c3sccc32)CC1,1.1,1.1,83,21,-6
SMILES,NF-kB neuron act,FLuc stim CS,STAT1 act,APP 5'UTR act,FLuc inh counter
C/C(=N\OC(=O)c1ccc(Cl)cc1)c1sc(-c2ccccc2)nc1C,4.4*,1.1,112,-1,-12
Cc1cnc(-c2nnc(N(C)C(=O)c3cccnc3)s2)cn1,1.2,1,109,6,-1
CN(C)c1oc(/C=C/c2ccccc2)nc1C#N,2.1,1,138*,62,0
Oc1c(C=NCc2ccncc2)sc2ccccc12,1.1,0.9,101,57,6
CCOC(=O)/C(N=Nc1c(C)n(C)n(-c2ccccc2)c1=O)=C(\C)O,1,1,90,4,-5
Cc1nnc(N/N=C/c2cccc(OCc3ccc(Cl)c(Cl)c3)c2)n1N,0.99,1,140*,36,-4
O=C(CSc1nc(C2CCCCC2)nc2ccccc12)N1CCCC1,1,1.1,93,13,-6
Cc1ccc(N2C(=O)c3ccccc3C2=O)cc1C,1.9,1,124,13,1
Cc1ccc(NC(=O)Nc2cccs2)nc1,1.9,0.8,126,35,16
Cc1nc2c(C#N)cnn2c2c1CCN(Cc1ccccc1)N2C,1.1,1,95,2,-2
Cc1c(C(=O)N/N=C/c2cccnc2)sc(=S)n1C,0.94,1,103,-7,-2
CCOc1ccc(C(=O)Nc2cccc(C)n2)cc1,4.6*,0.2,112,144*,79*
O=C(Nc1nc(-c2ccc(Cl)cc2)cs1)C1CCCO1 (stereo not drawn),2.5,1,131*,36,1
COc1ccc(CNC(=O)c2ccc3nccnc3c2)cc1,2,1,102,2,-2
COc1cccc(CSc2nc3ccccc3[nH]2)c1,4*,0.3,118,89,67*
O=C(C1COc2ccccc2O1)N1CCc2ccccc21 (stereo not drawn),1.9,1,131*,50,0
O=C(CCC(=O)Nc1ccccc1)NNC(=O)c1cccs1,1,1.1,97,13,-6
Cc1ccc(OCc2csc(N)n2)cc1,2.2,0.7,131*,49,35
O=C(O)c1cccc(S(=O)(=O)NCc2cccs2)c1,1.1,1,101,11,-4
CCOC(=O)c1sc2nc3c(SCC(=O)O)cc(C(=O)c4ccccc4O)cn3c(=O)c2c1C,1.1,0.2,95,9,79*
O=c1cc(CN2CCc3ccccc3C2)nc2sccn12,3.5*,1,95,5,-1
c1ccc2c(NCCCN3CCOCC3)c3ccccc3nc2c1,3.1,1.1,180*,-63,-6
CN(C)/C=C/C(=O)c1ccc(Oc2ccccc2)cc1,2.2,0.3,135*,76,75*
N/C(=N\OCc1ccccc1)c1nonc1N,1.8,1,129*,63,2
CC[N+](CC)(CCCCS(=O)(=O)[O-])CCNP1(=O)C=C(c2ccccc2)OC(c2ccccc2)=C1,1.2,1.1,97,5,-11
N#CCC(=O)N/N=C/c1cc([N+](=O)[O-])ccc1N1CCOCC1,0.8,1,90,5,-4
Cc1ccc(C(=O)Nc2cnc3ccccc3c2)cc1,0.71,0.1,16,-31,89*
Cc1nc(N)sc1-c1nnc(SCC(=O)Nc2ccccc2C(F)(F)F)n1C,1.1,1.1,100,8,-10
Cc1ccc(C(=O)Nc2nc3ccccc3n2CCN2CCCC2)cc1,3,0.7,141*,130,33
CCOC(=O)c1c(C)c(C(=O)NCc2ccc3c(c2)OCO3)c(C)n1C,0.96,1,103,12,-2
